From PubChem
Pf gamet viab = late stage P. falciparum gametocyte viability inhibitors, primary screen, ATP luminescence, HTS; P. falciparum stage V gametocytes, 24 h; inhibition, % at 10.9 µM; 0.065% of 150,000 active;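 active means inhibition above the mean plus 3 SD of compounds within the control limits, set per campaign, cut at about 38% in these data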
Biofilm kill mix = clotrimazole potentiators killing C. albicans biofilm, primary screen, 4-compound mixtures; 0.02% of 120,000 active; inhibition, % at 7.6 µM; C. albicans biofilm persisters + clotrimazole, fluorescence viability; primary screen in compound mixtures of four per well; AID 1242, 2008;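 active means inhibition above 30.3% in the primary screen of four-compound pools, then above 30% when the compound was retested; inconclusive means passed the primary limit but could not be retested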;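 further: compounds exposed to preformed 24 h biofilms for 48 h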
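Assay system: C. albicans biofilms / Medium: RPMI/MOPS medium, pH 7.0 / Schedule: biofilm formation 24 h, compound exposure 48 h, 37 °C / Measured by: Alamar Blue fluorescence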
ROMK mod = ROMK potassium channel modulators, primary screen, cell-based, thallium flux, MLSMR library. 2% of 130,000 active. B-score at 10 µM. Tet-inducible ROMK, thallium flux fluorescence; actives lie on both sides. ATP-sensitive inward rectifier potassium channel 1 (Homo sapiens), P48048;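 active means signal ratio slope over the read window, or its plate-corrected B-score, at least 3 SD from the plate mean, either direction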;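 further: B-score of the F/F0 ratio slope over 7 to 12 s after thallium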
Target sequence (P48048 whole entry, looked up): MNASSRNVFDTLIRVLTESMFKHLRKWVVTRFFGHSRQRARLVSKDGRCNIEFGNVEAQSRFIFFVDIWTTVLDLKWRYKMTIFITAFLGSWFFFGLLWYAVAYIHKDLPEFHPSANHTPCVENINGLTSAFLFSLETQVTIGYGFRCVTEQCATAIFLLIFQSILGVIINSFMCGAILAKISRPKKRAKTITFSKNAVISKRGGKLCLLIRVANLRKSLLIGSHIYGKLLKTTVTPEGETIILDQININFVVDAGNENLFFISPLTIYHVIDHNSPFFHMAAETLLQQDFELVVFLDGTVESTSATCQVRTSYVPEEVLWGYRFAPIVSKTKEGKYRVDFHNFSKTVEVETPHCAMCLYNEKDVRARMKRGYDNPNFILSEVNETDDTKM
ROMK hit retest = ROMK channel modulator hit retest, confirmation, cell-based, thallium flux, duplicate, resupplied hits; shares compounds with ROMK mod; fluorescence ratio; hits give low values; normalized thallium flux (F/F0 slope) at 10 µM; 54% of 3,000 active;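 active means Flux at 10 µM at least 3 SD below or above vehicle control mean in one or both replicates; inconclusive means no clear call, values can overlap the other calls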
Large screens that a line does not name were inactive (follow-up assays come after a bar, where shown). Many of the other results were omitted from the sample, so hits are more common in it than they were.

OC1(c2ccc(F)cc2)CC2CCC(C1)N2Cc1nnnn1C1CCCCC1 (centres undefined)	ROMK mod -4.8 (no result: Biofilm kill mix) | ROMK hit retest 0.0566
CCN(CC)c1ccc(N=Cc2c(O)n(CCC3=CCCCC3)c(=O)[nH]c2=O)cc1	ROMK mod -7.1 (no result: Biofilm kill mix) | ROMK hit retest 0.037
COC(=O)C1=C(c2cccc(C#N)c2)C[C@@H]2CC[C@H]1N2C(=O)NCC1CC1	none (no result: Biofilm kill mix, ROMK mod)
O=c1[nH]c(=O)n(Cc2ccccc2)c(O)c1C=Nc1ccc(CN2CCOCC2)cc1	none (no result: Biofilm kill mix, ROMK mod)
CCN(CC)P(=O)(/C=C(\Cl)c1ccccc1)/C=C(\Cl)c1ccccc1	none
COC(=O)C1=C(c2ccccc2OCc2ccccc2)C[C@@H]2CC[C@H]1N2C(=O)NCc1ccc(Br)cc1	none (no result: Biofilm kill mix, ROMK mod)
C=C(COC(=O)CCC(=O)O)CC1CC(O)[C@]2(C)OC3CC4OC5C[C@]6(C)O[C@]7(C)CCC8OC9C[C@]%10(C)OC%11C(C)=CC(=O)OC%11CC%10OC9C[C@@H](C)C8OC7CC6O[C@]5(C)C/C=C\C4OC3CC2O1 (some centres undefined)	none (no result: Pf gamet viab, ROMK mod) | ROMK hit retest inactive
O=C1NC(=O)N(c2ccc3c(c2)OCO3)C(=O)/C1=C\c1ccc(N2CCCCC2)o1	none (no result: ROMK mod) | ROMK hit retest 0.052
O=C(CN1CCCCC1)c1ccc2c(c1)OCO2	none
CN1CCN(c2nc3ccccn3c(=O)c2C=C2C(=O)N(C)C(=O)N(C)C2=O)CC1	none (no result: Pf gamet viab, ROMK mod)
CC(=O)N1N=C(c2c(O)n(C)c(=O)n(C)c2=O)CC1c1ccccc1 (centres undefined)	none (no result: ROMK mod)
COC(=O)C1=C(c2ccc(F)cc2OCc2ccccc2)C[C@@H]2CC[C@H]1N2C(=O)NCc1ccccc1OC	none (no result: Biofilm kill mix, ROMK mod)
CN1/C(=C\C=C2C(=O)NC(=S)NC2=O)C(C)(C)c2ccccc21	ROMK mod -3.6
CCOc1ccc(Cc2c(O)[nH]c(=O)[nH]c2=O)cc1	none (no result: Pf gamet viab, Biofilm kill mix)
Cc1cc(C)cc(-n2c(O)c(C=Nc3ccc(N4CCOCC4)cc3)c(=O)[nH]c2=S)c1	none
NC12CN3CN(CN(C3)C1)C2 (tested in a mixture with another compound)	none (no result: Biofilm kill mix)
OCCN1C2CCC1CC(O)(c1ccc(F)cc1)C2 (centres undefined)	none (no result: Pf gamet viab, Biofilm kill mix)
O=[N+]([O-])c1ccc(N2CCCCC2)c2ncccc12	none
COCCCN=Cc1c(O)[nH]c(=S)[nH]c1=O	none (no result: Pf gamet viab, ROMK mod)
CN1CCc2nc3sc(C(=O)NC4CC4)c(N)c3cc2C1	none (no result: ROMK mod)
Cc1ccc(S(=O)(=O)N2CCCC(C(=O)N3CCC4(CC3)OCCO4)C2)cc1 (centres undefined)	none (no result: Pf gamet viab, Biofilm kill mix)
CC(=O)c1cc(C(C)=O)c(C)[n+](C)c1C	none (no result: ROMK mod)
CN1C(=O)C(=Cc2ccccc2Oc2ccc(Cl)c(F)c2)C(=O)N(C)C1=O	none (no result: Biofilm kill mix, ROMK mod)
O=c1[nH]sc2cc(F)ccc12	ROMK mod -7.6 | ROMK hit retest 0.054
CCCCn1c(C)c(C(=O)OCC)c2c(CN3CCOCC3)c(O)ccc21	ROMK mod -2.32 (no result: Biofilm kill mix) | ROMK hit retest 0.0657
CCC(C)C1(CC)C(=O)NC(=O)N=C1N (centres undefined)	none (no result: ROMK mod)
O=C(c1cn(Cc2ccccc2)c2ccccc12)N1CCCCC1	none
Cn1c(O)c(/C=C/C=Nc2ccccc2)c(=O)n(C)c1=S	none (no result: ROMK mod) | ROMK hit retest 0.0459
CCC(=NCc1cccnc1)c1c(O)n(-c2ccc(C)cc2)c(=O)[nH]c1=O	none (no result: ROMK mod)
O=C1NC(=O)N(Cc2cccs2)C(=O)/C1=C/c1ccc(N2CCOCC2)cc1	none
O=C1CN=C(c2ccccc2)c2cc(Br)ccc2N1Cc1cc(=O)n2ccccc2n1	none
Cc1cc(C)c(C(=O)N2CCC3(CC2)OCCO3)c(C)c1	none (no result: Biofilm kill mix, ROMK mod)
CSc1nnc([C@@H](N)Cc2ccccc2)o1	none (no result: Biofilm kill mix, ROMK mod)
O=Cc1c(C(=O)O)n(Cc2ccc(Cl)cc2)c2ccccc12	none (no result: ROMK mod) | ROMK hit retest 0.0525
CCNC(=O)C1OC(n2cnc3c(N)ncnc32)C(O)C1O (centres undefined)	ROMK mod 4.3 (no result: Pf gamet viab, Biofilm kill mix) | ROMK hit retest inconclusive
CSCCC(N=Cc1c(O)n(-c2ccc(F)cc2)c(=O)[nH]c1=O)C(=O)OC(C)(C)C (centres undefined)	none (no result: Biofilm kill mix)
Cc1cccc(N2C(=O)NC(=O)/C(=C/c3cc4c(cc3[N+](=O)[O-])OCO4)C2=O)c1	ROMK mod -2.8 (no result: Pf gamet viab) | ROMK hit retest 0.0561
CC(C)CCNC(=O)c1cc(C(=O)c2cc(Br)ccc2O)cn(CCC(C)C)c1=O	none
CC1=Nc2ccccc2/C1=C/c1c(O)n(C)c(=O)[nH]c1=O	none (no result: Biofilm kill mix, ROMK mod)
CC(NC(=O)Oc1ccccc1)C(c1cccs1)N1CCOCC1 (centres undefined)	none
O=c1c(C=Nc2cccnc2Cl)c(O)n(CCCCl)c(=O)n1C1CCCCC1	none (no result: Pf gamet viab)
CN1C2CCC1/C(=C/c1ccccn1)C(=O)/C2=C\c1ccccn1	ROMK mod -3.78 | ROMK hit retest 0.0431
O=C1NC(=O)N(Cc2ccccc2Cl)C(=O)/C1=C/N1CCOCC1	none (no result: Biofilm kill mix, ROMK mod) | ROMK hit retest 0.0598
Cc1cccc(-n2c(O)c(/C=C3/C(c4ccccc4)=Nc4ccccc43)c(=O)[nH]c2=O)c1	none (no result: ROMK mod) | ROMK hit retest 0.044
Cc1ccc(CN2C(=O)NC(=O)C3(Cc4c(nc5ccccn5c4=O)N4CCCCCC43)C2=O)cc1 (centres undefined)	ROMK mod -2.93 (no result: Biofilm kill mix) | ROMK hit retest 0.0643
CCn1c(O)c(/C=N/NC(=O)c2ccncc2)c(=O)[nH]c1=S	none (no result: ROMK mod)
Cc1ccc(-c2cc(-c3ccc(C)cc3)[n+](-c3ccc(C(=O)[O-])cc3)c(-c3ccc(C)cc3)c2)cc1	none (no result: Biofilm kill mix, ROMK mod)
O=C1NC(=O)C(CCc2ccncc2)(Cc2ccc3c(c2)OCO3)C(=O)N1CCc1ccccc1 (centres undefined)	none (no result: Biofilm kill mix)
C[C@H]1CCCC(=O)CCCCCc2cc(O)cc(O)c2C(=O)O1	none (no result: Pf gamet viab, ROMK mod) | ROMK hit retest 0.0631
c1ccc2c(c1)CC1CNCc3cccc(c31)S2 (centres undefined)	ROMK mod -2.79 | ROMK hit retest 0.0538
CC1=CC(=O)OC2CC3OC4C[C@@H](C)C5OC6CC7O[C@]8(C)C/C=C\C9OC%10CC%11OC(CC(C)CO)CC(O)[C@]%11(C)OC%10CC9OC8C[C@]7(C)O[C@]6(C)CCC5OC4C[C@]3(C)OC12 (some centres undefined)	none (no result: ROMK mod)
N#CCN1CCN(c2ccc(C(F)(F)F)cc2)CC1	none
NP(=O)(OCCCc1ccccc1)Oc1ccc(Cl)cc1 (centres undefined)	none (no result: Biofilm kill mix, ROMK mod)
CN(C)c1ccc(-[n+]2c(-c3ccccc3)cc(-c3ccccc3)cc2-c2ccccc2)cc1	ROMK mod -2.22 | ROMK hit retest 0.0364
Cn1c(O)c(C=Nc2ccc(Br)cc2)c(=O)n(C)c1=O	none (no result: Biofilm kill mix, ROMK mod)
CCN1CCN(Cc2cc(C(C)(C)C)c(O)c(C(C)(C)C)c2)CC1	none (no result: Pf gamet viab, Biofilm kill mix)
CN1CCc2nc3sc(C#N)c(N)c3c(-c3cccs3)c2C1	none (no result: Pf gamet viab, Biofilm kill mix) | ROMK hit retest inconclusive
CCOP(=O)(OCC)C(CC)N1CCOCC1 (centres undefined)	none (no result: Biofilm kill mix)
CC(=O)c1ccc2c(c1)OCO2	ROMK mod 3 (no result: Pf gamet viab) | ROMK hit retest inactive
O=c1[nH]c(=S)n(-c2ccc(Br)cc2)c(O)c1C=Nc1ccc(N2CCOCC2)cc1	none | ROMK hit retest 0.0636
COc1ccc(CCn2c(O)c(/C=N/N3CCOCC3)c(=O)[nH]c2=O)cc1OC	none
CC(=O)Nc1nc(CCl)cs1	none
COc1ccc(CCC(C)NCCc2ccccc2)cc1 (centres undefined)	ROMK mod -3.89 (no result: Pf gamet viab, Biofilm kill mix) | ROMK hit retest 0.0619
CCCCCSc1cc(OC)c(CCN(C)C)cc1OC	none (no result: Biofilm kill mix)
CCOC(=O)c1c(-n2c(C)cc(C=C3C(=O)NC(=O)NC3=O)c2C)sc2c1CCCC2	ROMK mod -4.66 (no result: Biofilm kill mix) | ROMK hit retest inconclusive
CCCCc1ncc(CN2CCCC(C(=O)c3ccc(SC)cc3)C2)[nH]1 (centres undefined)	none
